Data: ChEMBL document CHEMBL1142598, “Phytochemistry and antifungal properties of the newly discovered tree Pleodendron costaricense” (2006)
In brackets after ≈: the same amount, converted by molar mass.

Assays:
Alternaria alternata = assay: Antifungal activity against Alternaria alternata after 48 hrs by NCCLS M27A method; type: functional
Method in brief: (§1)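 Filamentous fungi grown on Sabouraud dextrose (SD) agar at 30 °C. Hyphae-containing agar block blended in SD broth, then diluted 1:5000 in SD broth. Broth microdilution in SD broth from 20 mg/mL stocks in 95% EtOH, with 4-fold serial dilution and a no-compound negative column. Incubated 30 °C, 48 h. MIC is the lowest concentration giving ≥80% growth reduction.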

Cryptococcus neoformans = assay: Antifungal activity against Cryptococcus neoformans after 48 hrs by NCCLS M27A method; type: functional
Method in brief: (§2)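 Yeast-like strain grown on SD agar at 30 °C. One colony cultured overnight in SD broth at 30 °C to OD600 0.6–0.9, then diluted 1:5000 in SD broth. Broth microdilution from 20 mg/mL stocks in 95% EtOH, with 4-fold serial dilution and a no-compound negative column. Incubated 30 °C, 48 h. MIC is the lowest concentration giving ≥80% growth reduction.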

Candida albicans [1] = assay: Antifungal activity against wild type Candida albicans Al-1 after 48 hrs by NCCLS M27A method; type: functional; method in brief: as §2
Candida albicans [2] = assay: Antifungal activity against wild type Candida albicans Al-1 in presence of dillapiol; type: functional
Method in brief: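 Synergy run by a similar broth-microdilution MIC method in C. albicans Al-1. One-row 2-fold serial dilution starting at 1000 µg/mL, testing compound alone, dillapiol alone, and compound plus dillapiol (1:5). FIC is the MIC in combination divided by the MIC alone. FICI is the dillapiol FIC plus the compound FIC.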

Candida albicans [3] = assay: Potentiation of drimane-type sesquiterpene-induced antifungal activity against wild type Candida albicans Al-1 assessed as fractional inhibition concentration index; type: functional
Method in brief: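 Broth microdilution in Sabouraud dextrose broth against C. albicans Al-1 (wild type), incubated at 30 °C for 48 h. Each sesquiterpene was tested alone, dillapiol alone, and the two combined at 1:5. A one-row 2-fold serial dilution started at 1000 µg/mL. MIC was the lowest concentration giving ≥80% growth reduction. FICI = FIC of dillapiol + FIC of compound, where FIC = MIC in combination / MIC alone.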

Exophiala dermatitidis = assay: Antifungal activity against yeast-like Wangiella dermatitidis after 48 hrs by NCCLS M27A method
Scedosporium boydii = assay: Antifungal activity against Pseudallescheria boydii after 48 hrs by NCCLS M27A method; type: functional; method in brief: as §1
Saccharomyces cerevisiae = assay: Antifungal activity against Saccharomyces cerevisiae after 48 hrs by NCCLS M27A method; type: functional; method in brief: as §2
Candida albicans [4] = assay: Antifungal activity against azole-resistant Candida albicans D10 after 48 hrs by NCCLS M27A method; type: functional; method in brief: as §2
Candida albicans [5] = assay: Antifungal activity against azole-resistant Candida albicans CN1A after 48 hrs by NCCLS M27A method; type: functional; method in brief: as §2
Scheffersomyces shehatae = assay: Antifungal activity against Candida shehatae after 48 hrs by NCCLS M27A method; type: functional; method in brief: as §2

Row | Structure (SMILES) | MIC (Alternaria alternata) | MIC (Cryptococcus neoformans) | MIC (Candida albicans [1]) | MIC (Candida albicans [2]) | fractional inhibitory concentration index (FICI) (Candida albicans [3]) | MIC (Exophiala dermatitidis) | MIC (Scedosporium boydii) | MIC (Saccharomyces cerevisiae) | MIC (Candida albicans [4]) | MIC (Candida albicans [5]) | MIC (Scheffersomyces shehatae)
1 | COc1ccc2cc3[n+](cc2c1OC)CCc1cc2c(cc1-3)OCO2.[Cl-] [BERBERINE CHLORIDE] | 125 µg/mL | 31.3 µg/mL | 31.3 µg/mL | 15.6 µg/mL | 0.5 | 31.3 µg/mL | 62.5 µg/mL | 78.1 µg/mL | 31.3 µg/mL | 15.6 µg/mL | 7.8 µg/mL
2 | CC(=O)O[C@@H]1C=C(C=O)[C@](O)(C=O)[C@@]2(C)CCCC(C)(C)[C@H]12 [CINNAMODIAL] | 3.9 µg/mL (≈ 12.6 µM) | 31.3 µg/mL (≈ 102 µM) | 62.5 µg/mL (≈ 203 µM) | 15.6 µg/mL | 0.3 | 15.6 µg/mL (≈ 50.6 µM) | 125 µg/mL (≈ 405 µM) | 31.3 µg/mL (≈ 102 µM) | 15.6 µg/mL (≈ 50.6 µM) | 62.5 µg/mL (≈ 203 µM) | 31.3 µg/mL (≈ 102 µM)
3 | CC(=O)O[C@@H]1C=C2C(=O)OC[C@]2(O)[C@@]2(C)CCCC(C)(C)[C@H]12 [CINNAMOSMOLIDE] |  | 625 µg/mL (≈ 2030 µM) | 1250 µg/mL (≈ 4050 µM) |  |  | 313 µg/mL (≈ 1020 µM) | 78.1 µg/mL (≈ 253 µM) | 1250 µg/mL (≈ 4050 µM) | 156 µg/mL (≈ 506 µM) | 23.4 µg/mL (≈ 75.9 µM) | 625 µg/mL (≈ 2030 µM)
4 | C=CCc1cc2c(c(OC)c1OC)OCO2 [DILLAPIOLE] |  |  | 500 µg/mL (≈ 2250 µM) |  |  |  |  |  |  |  | 
5 | CC(=O)N1CCN(c2ccc(OCC3COC(Cn4ccnc4)(c4ccc(Cl)cc4Cl)O3)cc2)CC1 (centres undefined) [KETOCONAZOLE] |  | 0.04 µg/mL (≈ 0.0753 µM) | 0.4 µg/mL (≈ 0.753 µM) |  |  | 31.3 µg/mL (≈ 58.9 µM) | 93.8 µg/mL (≈ 177 µM) | 1.2 µg/mL (≈ 2.26 µM) | 93.8 µg/mL (≈ 177 µM) | 93.8 µg/mL (≈ 177 µM) | 
6 | CC1(C)CCC[C@@]2(C)[C@H]1[C@@H](O)C=C(C=O)[C@]2(O)C=O [MUKAADIAL] |  |  | 1000 µg/mL (≈ 3750 µM) | 250 µg/mL | 0.8 |  |  |  |  |  | 
7 | CC(=O)O[C@H]1C=C(C=O)[C@](O)(C=O)[C@@]2(C)[C@H](OC(C)=O)CCC(C)(C)[C@H]12 [PARRITADIAL] |  |  | 1000 µg/mL (≈ 2730 µM) | 250 µg/mL | 1.5 |  |  |  |  |  | 
